Screens as filed in PubChem.
DDE Tn7 FP inh: inhibitors of Tn7 peptide binding to fibrin DD(E), primary screen, biochemical, fluorescence polarization, human fibrin, Tn7 probe | 370,000 tested, 0.13% active | FP displacement of FITC-Tn7 peptide from fibrin DD(E); 0% = median of compound wells per plate | AID 720508, 2013 | inhibition, % at 8.3 µM | Fibrinogen beta chain (Homo sapiens), P02675;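 active means inhibition above the mean of compounds falling within the control limits plus 3 SD of them, cut at about 14% in these data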;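 further: 0% = plate median of compound wells and 100% = 10 µM Aha-Tn7 peptide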
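Assay system: Human clot-derived fibrin DD(E) complex | Buffer or medium: Tris/NaCl/CaCl2 buffer, pH 7.8 | Repeats: One replicate per compound | Benchmarks: Aha-Tn7 high control | Measure: % inhibition scaled between sample-field median and high-control FP | Schedule: 10 min plus 3 h, room temperature | Signal: Fluorescence polarization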
Rtt109 HAT inh: inhibitors of C. albicans Rtt109/Vps75 HAT, primary screen, biochemical, ThioGlo CoA-SH fluorescence, plate reader | purified Rtt109/Vps75, 4 h | inhibition, % at 34.9 µM | 330,000 tested, 0.16% active;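 active means inhibition of at least 50% in every replicate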
Target sequence (Q5AAJ8 whole entry, looked up): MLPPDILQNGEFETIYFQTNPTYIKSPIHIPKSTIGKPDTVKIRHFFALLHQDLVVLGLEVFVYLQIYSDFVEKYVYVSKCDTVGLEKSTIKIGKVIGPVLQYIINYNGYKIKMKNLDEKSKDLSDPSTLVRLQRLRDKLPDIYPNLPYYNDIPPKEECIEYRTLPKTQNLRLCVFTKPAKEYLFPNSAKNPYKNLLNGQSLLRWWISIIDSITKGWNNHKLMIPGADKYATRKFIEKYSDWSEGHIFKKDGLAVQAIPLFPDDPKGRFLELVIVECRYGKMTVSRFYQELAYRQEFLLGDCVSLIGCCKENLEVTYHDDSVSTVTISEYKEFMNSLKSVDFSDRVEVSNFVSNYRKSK
C-LANA FP: inhibitors of KSHV C-LANA binding to DNA, primary screen, biochemical, fluorescence polarization, FAM-LBS DNA, MBP-C-LANA, single point; Kaposi's sarcoma herpesvirus LANA C-terminal domain (residues 932-1162) DNA binding; AID 504423, 2011; 340,000 tested, 0.078% active; inhibition, % at 9 µM;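 active means highest replicate inhibition at or above 60% at 9 µM, even if other replicates fall short; inactive means all replicates below 60% inhibition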;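 further: 0% = neutral control wells and 100% = 4 µM acridine orange control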
Keap1 Nrf2 FP: Keap1-Nrf2 protein-protein interaction inhibitors, primary screen, biochemical, fluorescence polarization, single point | Kelch-like ECH-associated protein 1 (Homo sapiens), Q14145 | Keap1 Kelch-Nrf2 peptide fluorescence polarization, 1536-well | inhibition, % at 9.4 µM | 340,000 tested, 0.15% active | AID 504523, 2011; in the data active means inhibition above about 12%;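 further: human Keap1 Kelch domain with fluorescein labeled Nrf2 9mer peptide probe; 0% = neutral control wells and 100% = peptide positive control; higher means more block of Keap1 binding to Nrf2 peptide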
DDE Tn6 FP inh: inhibitors of Tn6 peptide binding to fibrin DD(E), primary screen, biochemical, fluorescence polarization, human fibrin, Tn6 probe. Fibrin DD(E) TRITC-Tn6 fluorescence polarization displacement. inhibition, % at 8.3 µM. 370,000 tested, 0.21% active;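 active means inhibition above a per-campaign cutoff: mean of compounds within control limits plus 3 SD, cut at about 15% in these data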;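 further: 0% = median of all compound wells on the plate and 100% = blocking peptide control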
DDE Tn7 confirm: inhibitors of Tn7 peptide binding to fibrin DD(E), confirmation, biochemical, fluorescence polarization, human fibrin, Tn7 probe | FP displacement of TRITC-Tn7 peptide from DD(E); 0% set at plate's compound-well median | inhibition, % at 8.3 µM | shares compounds with DDE Tn7 FP inh | 460 tested, 5% active;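 active means inhibition above the campaign cutoff, the mean of compounds within control limits plus 3 SD, cut at about 14% in these data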;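 further: 100% = median FP of high control wells holding Aha-Tn7 inhibitor peptide; displacers lower polarization since freed probe rises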
Tn7 DDE ctr: counter-screen for inhibitors of Tn7 peptide binding to fibrin DD(E); inhibition, % at 8.3 µM; TRITC-Tn7 probe displacement, fluorescence polarization; shares compounds with DDE Tn7 FP inh; 460 tested, 3% active;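 active means inhibition above the cutoff, the mean of compounds lying between the control bounds plus 3 SD of those compounds, cut at about 17% in these data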;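 further: 0% = median of compound sample wells and 100% = excess unlabeled Aha-Tn7 peptide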
* hit, by the source's call; x = no result shown. This is a sample that favours compounds with a hit; in the whole collection about 0.6% have one here.

SMILES | DDE Tn7 FP inh | Rtt109 HAT inh | C-LANA FP | Keap1 Nrf2 FP | DDE Tn6 FP inh | DDE Tn7 confirm | Tn7 DDE ctr
COc1ccc(C(=O)N2CCN(c3ccc(NC(=O)c4ccco4)cc3)CC2)cc1 | 14* | 7 | 0 | -5 | -1 | -2 | -6
CC1=C(C(=O)OC(C)C)C(c2ccc3c(c2)OCO3)NC(=O)N1 (stereo unspecified) | 16* | -2 | -2 | -1 | -6 | 3 | -1
COC(=O)C1CSC(C(=O)OC)N1C(=O)Nc1ccc(Cl)c(Cl)c1 (stereo unspecified) | 15* | -1 | -2 | -4 | 4 | 1 | -2
CCSc1ccc2c(c1)N(CCCN1CCN(C)CC1)c1ccccc1S2 | -1 | 18 | -1 | 0 | -5 | x | x
COc1ccccc1N1CCN(C(=O)c2oc3ccc(F)cc3c2C)CC1 | 16* | -2 | -1 | -3 | -4 | 0 | -1
Nc1cc(N2CCCCC2)c([N+](=O)[O-])cc1Cl | 14* | -1 | -1 | 5 | -10 | -5 | -11
C=C(C)CSc1nnc(-c2cc(-c3ccc(OC)cc3)n[nH]2)n1N | 2 | x | x | x | -8 | x | x
COC(=O)CNC(=O)CNC1(C(=O)NCCc2c[nH]c3ccccc23)CCCCC1 | 0 | x | x | x | -2 | x | x
O=C(OCC(=O)N1CCCc2ccccc21)c1cccc(C(F)(F)F)c1 | 15* | -6 | -1 | 2 | 3 | 3 | 4
Cc1ccc(NC(=O)NNC(=O)CCn2nc(C)c([N+](=O)[O-])c2C)cc1C | 6 | x | x | x | 12 | x | x
CC(C)Oc1cccc(-c2n[nH]c(=S)n2N=Cc2ccc(O)cc2O)c1 | 0 | x | x | x | 1 | x | x
O=C(Nc1cccc(Cl)c1)N1CCCC1 | 14* | -3 | -1 | -10 | 6 | 0 | -2
O=C(CSc1nc2ccccc2s1)N1CCOCC1 | -7 | 11 | -2 | 3 | 4 | x | x
COc1ccc(-c2ccc(C(=O)NC3CCCCC3)c3occc23)c(C)c1 | 16* | x | x | x | 4 | 10 | 6
Oc1ccc2[nH]cc(-c3cccs3)c2c1-c1ccccc1 | 1 | x | x | x | 5 | x | x
CC(=O)Nc1sc(C)c(C)c1C(=O)OCC(=O)Nc1ccccc1C(F)(F)F | 16* | x | x | x | 5 | 3 | 2
Cc1noc(C)c1S(=O)(=O)Nc1ccc2c(c1)C(=O)N([C@@H](C)CO)C[C@H](C)[C@@H](CN(C)Cc1ccc(C(F)(F)F)cc1)OCCCC[C@H](C)O2 | 14* | x | x | x | -4 | 3 | 2
C=CCN1[C@@H](C)COc2cccc(N3CCCC3)c2S1(=O)=O | -2 | x | x | x | -9 | x | x
COc1cccc(N2CCN(CC(=O)NCc3ccc(F)cc3)CC2)c1 | -5 | x | x | x | -3 | x | x
CCOC(=O)CSc1nc(NCc2ccco2)c2ccccc2n1 | 15* | 3 | 0 | -3 | -3 | 1 | -2
O=[N+]([O-])c1ccc(CP(=O)(c2ccccc2)c2ccccc2)cc1 | 14* | -4 | 3 | 1 | 3 | 8 | 2
Cc1ccc2c(c1C)NC(C(=O)O)C1CC=CC21 (stereo unspecified) | x | 4 | 3 | 7 | x | x | x
CC(=O)Nc1ccc(S(=O)(=O)Nc2nc3ccccc3nc2Nc2cccc(O)c2)cc1 | 11 | -7 | 1 | -4 | 2 | x | x
CC(=O)N1c2ccccc2Oc2cc3ccccc3cc21 | -7 | -4 | -1 | -3 | -3 | x | x
